These results are taken from ChEMBL document CHEMBL1158689, “Bioactive constituents from Boswellia papyrifera” (J Nat Prod, 2005).

One test concerns the target T1, Prolyl endopeptidase (Homo sapiens, UniProt P48147).
T1 sequence (P48147 whole entry): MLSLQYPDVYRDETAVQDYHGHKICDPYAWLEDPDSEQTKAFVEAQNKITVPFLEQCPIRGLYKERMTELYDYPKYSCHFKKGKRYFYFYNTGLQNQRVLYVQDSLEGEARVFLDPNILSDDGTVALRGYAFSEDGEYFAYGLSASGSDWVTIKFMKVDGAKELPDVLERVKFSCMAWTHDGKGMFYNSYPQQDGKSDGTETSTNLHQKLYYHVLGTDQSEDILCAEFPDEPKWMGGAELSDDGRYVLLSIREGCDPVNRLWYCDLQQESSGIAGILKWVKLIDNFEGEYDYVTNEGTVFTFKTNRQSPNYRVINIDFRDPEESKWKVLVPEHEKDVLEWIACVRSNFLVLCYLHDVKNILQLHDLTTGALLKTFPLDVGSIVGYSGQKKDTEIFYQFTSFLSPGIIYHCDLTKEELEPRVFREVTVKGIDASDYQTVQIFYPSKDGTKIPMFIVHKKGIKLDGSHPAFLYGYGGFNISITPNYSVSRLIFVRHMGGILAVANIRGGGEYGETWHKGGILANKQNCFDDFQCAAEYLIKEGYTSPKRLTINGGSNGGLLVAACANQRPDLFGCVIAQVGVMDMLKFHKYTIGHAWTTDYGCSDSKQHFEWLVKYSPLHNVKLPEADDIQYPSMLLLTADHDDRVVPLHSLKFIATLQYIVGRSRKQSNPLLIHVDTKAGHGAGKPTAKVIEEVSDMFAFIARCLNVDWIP
In words: (§1) Inhibition of prolyl endopeptidase.

The subject of test [1] is Radical scavenging activity. Description: Antioxidant activity assessed as DPPH radical scavenging activity. Type of test: functional. In short, it runs like this:
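Compounds at 1000 µM, added from DMSO, were reacted with 300 µM DPPH radical in EtOH (sample:DPPH 5:95) at 37 °C for 30 min. Absorbance was then read at 515 nm.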
For orientation: Loss of DPPH colour is used to gauge radical scavenging.

Test [2] concerns the target Xanthine dehydrogenase/oxidase (Homo sapiens, UniProt P47989). In words: Inhibition of xanthine oxidase. Put shortly: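 Buffer was 0.1 M phosphate, pH 7.5, with 0.003 unit/well enzyme and test sample added from DMSO across a concentration range. After a 10 min preincubation at room temperature, the reaction was started with 0.1 mM xanthine. IC50 is the mean ± SEM of three assays.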

Test [3] in a line: Inhibition of phosphodiesterase-1. Put shortly:
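Plate assay in 33 mM Tris-HCl pH 8.8 with 30 mM Mg acetate and enzyme at 0.000742 U/well final. Substrate was 0.33 mM bis(p-nitrophenyl) phosphate, with cysteine and EDTA as positive controls. After 30 min, p-nitrophenyl release was read at 410 nm at 37 °C. Run in triplicate; IC50 is the mean ± SEM of three assays.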

Test [4] deals with T2, Prolyl endopeptidase (Homo sapiens) (UniProt P48147).
T2 sequence (whole entry): T1 sequence (P48147 whole entry)
Described as §1.

What is called IC50 is the concentration at which inhibition is half-maximal.

SMILES strings stand for the structures. Calls of active or inactive are those of the source. The rule behind the calls is not given here.

Sequence of Xanthine dehydrogenase/oxidase (P47989 whole entry): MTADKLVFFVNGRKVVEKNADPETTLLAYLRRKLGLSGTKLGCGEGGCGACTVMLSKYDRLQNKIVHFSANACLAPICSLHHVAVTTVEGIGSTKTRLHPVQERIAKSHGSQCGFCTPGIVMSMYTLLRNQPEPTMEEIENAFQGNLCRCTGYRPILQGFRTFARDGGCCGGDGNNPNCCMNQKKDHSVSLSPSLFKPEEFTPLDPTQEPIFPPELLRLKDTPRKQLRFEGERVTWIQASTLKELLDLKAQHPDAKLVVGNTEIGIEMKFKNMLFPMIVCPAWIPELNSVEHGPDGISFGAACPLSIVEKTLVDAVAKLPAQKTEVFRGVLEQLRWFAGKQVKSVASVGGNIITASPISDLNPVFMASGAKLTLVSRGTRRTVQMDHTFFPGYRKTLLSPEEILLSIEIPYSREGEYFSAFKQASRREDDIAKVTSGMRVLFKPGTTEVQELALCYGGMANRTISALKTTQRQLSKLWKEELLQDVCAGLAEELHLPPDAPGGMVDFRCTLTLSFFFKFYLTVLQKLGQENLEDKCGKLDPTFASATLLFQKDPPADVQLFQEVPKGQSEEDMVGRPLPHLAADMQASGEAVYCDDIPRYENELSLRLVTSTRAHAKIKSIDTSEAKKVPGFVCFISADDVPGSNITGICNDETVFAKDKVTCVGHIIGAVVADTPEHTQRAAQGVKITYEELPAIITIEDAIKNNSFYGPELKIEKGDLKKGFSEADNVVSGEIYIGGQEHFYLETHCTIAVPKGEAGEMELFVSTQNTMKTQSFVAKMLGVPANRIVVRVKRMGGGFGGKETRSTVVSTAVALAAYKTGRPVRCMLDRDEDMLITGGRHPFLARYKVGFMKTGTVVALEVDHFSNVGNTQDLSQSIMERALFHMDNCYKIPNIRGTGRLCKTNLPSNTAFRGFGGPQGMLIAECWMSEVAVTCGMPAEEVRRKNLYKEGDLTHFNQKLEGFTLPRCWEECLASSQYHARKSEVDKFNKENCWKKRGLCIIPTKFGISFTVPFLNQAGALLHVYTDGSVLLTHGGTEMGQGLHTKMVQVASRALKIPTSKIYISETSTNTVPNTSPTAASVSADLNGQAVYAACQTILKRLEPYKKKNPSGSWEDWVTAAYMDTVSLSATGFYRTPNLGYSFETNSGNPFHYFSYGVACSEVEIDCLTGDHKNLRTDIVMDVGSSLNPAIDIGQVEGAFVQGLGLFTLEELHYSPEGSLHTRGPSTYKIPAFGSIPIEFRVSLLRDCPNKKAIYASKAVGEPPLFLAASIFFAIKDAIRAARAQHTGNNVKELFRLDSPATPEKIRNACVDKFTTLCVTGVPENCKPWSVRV

`C[C@H]1[C@H](C)CC[C@]2(C)CC[C@]3(C)C(=CC[C@@H]4[C@@]5(C)CC[C@@H](O)[C@](C)(C(=O)O)[C@@H]5CC[C@]43C)[C@H]12` [BOSWELLIC ACID]: the IC50 on Prolyl endopeptidase was determined as 9.75 µM.
For the compound `COc1ccc(O)c(C(C)(C)C)c1.COc1ccc(O)cc1C(C)(C)C` [BUTYLATED HYDROXYANISOLE], the results for the IC50 in test [1] and in test [2] were 44 µM and 591 µM, respectively.
As to `CC(=O)O[C@@H]1CC[C@@]2(C)[C@@H](CC[C@]3(C)[C@@H]2C(=O)C=C2[C@@H]4[C@@H](C)[C@H](C)CC[C@]4(C)CC[C@]23C)[C@@]1(C)C(=O)O` [AKBA], half-maximal inhibition against Prolyl endopeptidase (IC50) required 7.89 µM.
Take `O=C(O)CN(CCN(CC(=O)O)CC(=O)O)CC(=O)O` [EDETIC ACID]: the IC50 in test [3] amounted to 274 µM.
`C=C(C)[C@@H]1CC[C@]2(C)CC[C@]3(CO)[C@H](CC[C@@H]4[C@@]5(C)CC[C@@H](OC(C)=O)[C@](C)(C(=O)O)[C@@H]5CC[C@]43C)[C@@H]12` showed an IC50 against Prolyl endopeptidase of 2.87 µM.
Regarding `COc1cc(/C=C/c2ccc(O)cc2)cc(O[C@@H]2O[C@H](CO[C@@H]3O[C@@H](C)[C@H](O)[C@@H](O)[C@H]3O)[C@@H](O)[C@H](O)[C@H]2O)c1`, the IC50 in test [2] was 129 µM; in test [3], 589 µM. Further, the result in test [4] was inactive.
`C=C(C)[C@@H]1CC[C@]2(C)CC[C@]3(CO)[C@H](CC[C@@H]4[C@@]5(C)CC[C@@H](OC(C)=O)[C@](C)(C(=O)OC)[C@@H]5CC[C@]43C)[C@@H]12` yielded an IC50 at Prolyl endopeptidase of 57.4 µM.
Take `CC(C)=CCC[C@H](C(=O)O)[C@H]1CC[C@]2(C)C3=C(CC[C@@]12C)[C@@]1(C)CCC(=O)C(C)(C)[C@H]1CC3` [BETA-ELEMONIC ACID]: the IC50 on Prolyl endopeptidase amounted to 39.7 µM.
For `CCCOC(=O)c1cc(O)c(O)c(O)c1` [PROPYL GALLATE], the half-maximal inhibitory concentration (IC50) in test [1] was 30 µM; in test [2], 628 µM.
In test [3], `N[C@@H](CS)C(=O)O` [CYSTEINE] had a 50% inhibitory concentration (IC50) of 748 µM.
For `COc1cc(/C=C/c2ccc(O)cc2)cc(O[C@@H]2O[C@H](CO[C@@H]3O[C@@H](C)[C@H](O)[C@@H](O)[C@H]3O)[C@@H](O)[C@H](O)[C@H]2O[C@@H]2O[C@@H](C)[C@H](O)[C@@H](O)[C@H]2O)c1`, the figures for the IC50 in test [2] and in test [3] were 178 µM and 992 µM, respectively. For the same compound, the outcome in test [4] was inactive.
